The values below come from ChEMBL document CHEMBL1255245, “Relative replication capacity and selective advantage profiles of protease inhibitor-resistant hepatitis C virus (HCV) NS3 protease mutants in the HCV genotype 1b replicon system” (Antimicrob Agents Chemother, 2008).

A word on the EC50: it is the concentration that produces a half-maximal response.

The subject of assay [1] is Hepatitis C virus. In words: Selectivity ratio of EC50 for Hepatitis C virus genotype 1b N expressing NS3 D168V mutant infected in human HuH7 cells to EC50 for Hepatitis C virus genotype 1b N expressing wild type NS3 infected in human HuH7 cells at 100 nM. The class given is functional, Hepacivirus hominis, genotype 1b strain N, Huh-7.
Assay [2] has as its system Hepatitis C virus. In words: Selectivity ratio of EC50 for Hepatitis C virus genotype 1b N expressing NS3 A156T mutant infected in human HuH7 cells to EC50 for Hepatitis C virus genotype 1b N expressing wild type NS3 infected in human HuH7 cells at 100 nM. The assay is classed as functional, Hepacivirus hominis, genotype 1b strain N, Huh-7.
Assay [3] has as its system Hepatitis C virus. As to the kind of experiment: Selectivity ratio of EC50 for Hepatitis C virus genotype 1b N expressing NS3 R155Q mutant infected in human HuH7 cells to EC50 for Hepatitis C virus genotype 1b N expressing wild type NS3 infected in human HuH7 cells at 100 nM. The class given is functional, Hepacivirus hominis, genotype 1b strain N, Huh-7.
Assay [4] relates to Hepatitis C virus. In words: Selectivity ratio of EC50 for Hepatitis C virus genotype 1b N expressing NS3 R155K mutant infected in human HuH7 cells to EC50 for Hepatitis C virus genotype 1b N expressing wild type NS3 infected in human HuH7 cells at 100 nM. The assay is classed as functional, Hepacivirus hominis, genotype 1b strain N, Huh-7.
Assay [5] has as its system Hepatitis C virus. As to the kind of experiment: Selectivity ratio of EC50 for Hepatitis C virus genotype 1b N expressing NS3 V170A mutant infected in human HuH7 cells to EC50 for Hepatitis C virus genotype 1b N expressing wild type NS3 infected in human HuH7 cells at 10 nM. The class given is functional, Hepacivirus hominis, genotype 1b strain N, Huh-7.
For assay [6], the system named is Hepatitis C virus. In words: Selectivity ratio of EC50 for Hepatitis C virus genotype 1b N expressing NS3 D168V mutant infected in human HuH7 cells to EC50 for Hepatitis C virus genotype 1b N expressing wild type NS3 infected in human HuH7 cells at 10 nM. The class given is functional, Hepacivirus hominis, genotype 1b strain N, Huh-7.
Assay [7] has as its system Hepatitis C virus. As to the kind of experiment: Selectivity ratio of EC50 for Hepatitis C virus genotype 1b N expressing NS3 A156T mutant infected in human HuH7 cells to EC50 for Hepatitis C virus genotype 1b N expressing wild type NS3 infected in human HuH7 cells at 10 nM. The assay is classed as functional, Hepacivirus hominis, genotype 1b strain N, Huh-7.
Assay [8] relates to Hepatitis C virus. As to the kind of experiment: Selectivity ratio of EC50 for Hepatitis C virus genotype 1b N expressing NS3 R155Q mutant infected in human HuH7 cells to EC50 for Hepatitis C virus genotype 1b N expressing wild type NS3 infected in human HuH7 cells at 10 nM. The assay is classed as functional, Hepacivirus hominis, genotype 1b strain N, Huh-7.
Assay [9] deals with Hepatitis C virus. In words: Selectivity ratio of EC50 for Hepatitis C virus genotype 1b N expressing NS3 R155K mutant infected in human HuH7 cells to EC50 for Hepatitis C virus genotype 1b N expressing wild type NS3 infected in human HuH7 cells at 10 nM. The assay is classed as functional, Hepacivirus hominis, genotype 1b strain N, Huh-7.
Assay [10] has as its system Hepatitis C virus. In words: Selectivity ratio of EC50 for Hepatitis C virus genotype 1b N expressing NS3 V170A mutant infected in human HuH7 cells to EC50 for Hepatitis C virus genotype 1b N expressing wild type NS3 infected in human HuH7 cells. The assay is classed as functional, Hepacivirus hominis, genotype 1b strain N, Huh-7. Put shortly:
(§1)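 Change in resistance: mutant replicon EC50 divided by wild-type 1b N replicon EC50 for the same drug. Both EC50s come from 4-day transient-replication assays in electroporated Huh7 cells with a firefly luciferase read-out, fitted from triplicate-well means. Mean of at least three experiments.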

For assay [11], the system named is Hepatitis C virus. In words: Selectivity ratio of EC50 for Hepatitis C virus genotype 1b N expressing NS3 D168A mutant infected in human HuH7 cells to EC50 for Hepatitis C virus genotype 1b N expressing wild type NS3 infected in human HuH7 cells. The class given is functional, Hepacivirus hominis, genotype 1b strain N, Huh-7. Put shortly:
as §1

Assay [12] has as its system Hepatitis C virus. In words: Selectivity ratio of EC50 for Hepatitis C virus genotype 1b N expressing NS3 D168V mutant infected in human HuH7 cells to EC50 for Hepatitis C virus genotype 1b N expressing wild type NS3 infected in human HuH7 cells. The class given is functional, Hepacivirus hominis, genotype 1b strain N, Huh-7. The method in brief:
as §1

The test system of assay [13] is Hepatitis C virus. As to the kind of experiment: Selectivity ratio of EC50 for Hepatitis C virus genotype 1b N expressing NS3 A156V mutant infected in human HuH7 cells to EC50 for Hepatitis C virus genotype 1b N expressing wild type NS3 infected in human HuH7 cells. The assay is classed as functional, Hepacivirus hominis, genotype 1b strain N, Huh-7. The method in brief: as §1

The test system of assay [14] is Hepatitis C virus. In words: Selectivity ratio of EC50 for Hepatitis C virus genotype 1b N expressing NS3 A156S mutant infected in human HuH7 cells to EC50 for Hepatitis C virus genotype 1b N expressing wild type NS3 infected in human HuH7 cells. The assay is classed as functional, Hepacivirus hominis, genotype 1b strain N, Huh-7. The method in brief:
as §1

The subject of assay [15] is Hepatitis C virus. As to the kind of experiment: Selectivity ratio of EC50 for Hepatitis C virus genotype 1b N expressing NS3 V36M/R155K double mutant infected in human HuH7 cells to EC50 for Hepatitis C virus genotype 1b N expressing wild type NS3 infected in human HuH7 cells. The class given is functional, Hepacivirus hominis, genotype 1b strain N, Huh-7. Put shortly: as §1

The test system of assay [16] is Hepatitis C virus. In words: Selectivity ratio of EC50 for Hepatitis C virus genotype 1b N expressing NS3 A156T mutant infected in human HuH7 cells to EC50 for Hepatitis C virus genotype 1b N expressing wild type NS3 infected in human HuH7 cells. The assay is classed as functional, Hepacivirus hominis, genotype 1b strain N, Huh-7. Put shortly: as §1
Assay [17] has as its system Hepatitis C virus. As to the kind of experiment: Selectivity ratio of EC50 for Hepatitis C virus genotype 1b N expressing NS3 R155K mutant infected in human HuH7 cells to EC50 for Hepatitis C virus genotype 1b N expressing wild type NS3 infected in human HuH7 cells. The class given is functional, Hepacivirus hominis, genotype 1b strain N, Huh-7. Put shortly: as §1

For assay [18], the system named is Hepatitis C virus. As to the kind of experiment: Selectivity ratio of EC50 for Hepatitis C virus genotype 1b N expressing NS3 R155Q mutant infected in human HuH7 cells to EC50 for Hepatitis C virus genotype 1b N expressing wild type NS3 infected in human HuH7 cells. The assay is classed as functional, Hepacivirus hominis, genotype 1b strain N, Huh-7. The method in brief:
as §1

In assay [19] the test system is Hepatitis C virus. In words: Selectivity ratio of EC50 for Hepatitis C virus genotype 1b N expressing NS3 V36M mutant infected in human HuH7 cells to EC50 for Hepatitis C virus genotype 1b N expressing wild type NS3 infected in human HuH7 cells. The class given is functional, Hepacivirus hominis, genotype 1b strain N, Huh-7. The method in brief: as §1
In assay [20] the test system is Hepatitis C virus. In words: Antiviral activity against wild-type Hepatitis C virus genotype 1b N infected in human Huh7 cells. The class given is functional, organism-based, Hepacivirus hominis. To be noted: genotype 1b strain N, Huh-7. Put shortly: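 Transient replication: firefly-luciferase replicon RNA (genotype 1b N strain) transcribed in vitro and electroporated into Huh7 cells, plated in DMEM with 10% FBS. Luciferase read at 4 h to gauge transfection/translation. Drug dilutions added to a second plate set, incubated 4 days at 37°C, then luciferase measured. Triplicate samples per experiment; EC50 fitted from means; at least three experiments.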

Assay [21] deals with Hepatitis C virus. As to the kind of experiment: Selectivity ratio of EC50 for Hepatitis C virus genotype 1b N expressing NS3 T54A mutant infected in human HuH7 cells to EC50 for Hepatitis C virus genotype 1b N expressing wild type NS3 infected in human HuH7 cells. The assay is classed as functional, Hepacivirus hominis, genotype 1b strain N, Huh-7. The method in brief:
as §1

For assay [22], the system named is Hepatitis C virus. As to the kind of experiment: Selectivity ratio of EC50 for Hepatitis C virus genotype 1b N expressing NS3 V170A mutant infected in human HuH7 cells to EC50 for Hepatitis C virus genotype 1b N expressing wild type NS3 infected in human HuH7 cells at 100 nM. The assay is classed as functional, Hepacivirus hominis, genotype 1b strain N, Huh-7.

Assay [23] concerns Hepatitis C virus. In words: Selectivity ratio of EC50 for Hepatitis C virus genotype 1b N expressing NS3 R155K mutant infected in human HuH7 cells to EC50 for Hepatitis C virus genotype 1b N expressing wild type NS3 infected in human HuH7 cells at >10 nM. The assay is classed as functional, Hepacivirus hominis, genotype 1b strain N, Huh-7.

Each structure is given as a SMILES string.

Regarding `COc1ccc2c(O[C@@H]3C[C@H]4C(=O)N[C@]5(C(=O)O)C[C@H]5/C=C\CCCCC[C@H](NC(=O)OC5CCCC5)C(=O)N4C3)cc(-c3csc(NC(C)C)n3)nc2c1` [CILUPREVIR], the “Ratio EC50” value in [1] is on record as 660; in assay [2], 660; in [3] it was 660; in assay [4] it was 660; in [5] it was 7; in assay [6], 7. Besides, the “Ratio EC50” value was 7 in [7]; 7 in assay [8]; 7 in assay [9]; 1.5 in assay [10]; 63.3 in [11]; 193.6 in assay [12]. For the same molecule, the “Ratio EC50” value in [13] was determined as 445; in assay [14] it was 28; in assay [15], 139.9; in assay [16] it was 366.6; in assay [17], 147.5; in [18], 29.6. Further, the “Ratio EC50” value in assay [19] is 0.8; in [21], 0.6; in [22], 660. This molecule also displayed an EC50 in [20] of 1.5 nM.

Turning to `CC(C)(C)OC(=O)N[C@H]1CCCCC/C=C\[C@@H]2C[C@@]2(C(=O)NS(=O)(=O)C2CC2)NC(=O)[C@@H]2C[C@@H](OC(=O)N3Cc4cccc(F)c4C3)CN2C1=O` [DANOPREVIR], the “Ratio EC50” value in assay [10] was 1.2; in assay [11], 14; in [12], 14.9; in assay [13], 7.1; in assay [14] it was 40; in assay [15], 55.7. Further, the Ratio EC50 in [16] was 96; in assay [17], 89.3; in assay [18], 6.1; in assay [19], 0.7; in assay [21], 0.9; in [23] it was 33. In assay [20], this molecule yielded a concentration giving a half-maximal response (EC50) of 0.3 nM.

Regarding `CCC[C@H](NC(=O)[C@@H]1[C@H]2CCC[C@H]2CN1C(=O)[C@@H](NC(=O)[C@@H](NC(=O)c1cnccn1)C1CCCCC1)C(C)(C)C)C(=O)C(=O)NC1CC1` [TELAPREVIR], the “Ratio EC50” value was determined as 0.1 in assay [11]; 0.2 in assay [12]; 63.1 in assay [13]; 19 in [14]; 3.3 in assay [15]; 96.3 in assay [16]. Further, the “Ratio EC50” value in assay [17] is 5.4; in [18] it was 1.3; in assay [19], 0.7; in assay [21], 6.7. Also, the EC50 in [20] stood at 320 nM.
